For series [1], the system named is Penicillium digitatum. The series is described as follows: Antimicrobial activity against Penicillium digitatum PHI-26 assessed as inhibition of orange postharvest decay progression at 32 uM pre-incubated with fungal conidia for 16 hr by orange fruit decay assay. It counts as functional, organism-based. In short, it runs like this: (§1)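 Orange fruit inoculation (Navelina, Navelate or Lanelate). Each fruit was wounded about 3 mm deep at four equatorial sites. 5 µL of inoculum (10^4 conidia mL-1 with peptide in water, preincubated 16 h at room temperature) went into each wound. Peptide was tested at 32 µM, from 4 to 64 µM, or from 1 to 4 µM. Fruit was held at 20 °C and 90% RH. Infected wounds were scored at 3, 5 and 7 dpi. Three replicas of five fruits each; Tukey mean separation.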

Series [2] in a line: Toxicity in Homo sapiens (human) RBCs assessed as hemolytic activity. It counts as cell-based. As to conditions: erythrocyte.
Series [3] relates to Penicillium digitatum. The series is described as follows: Antimicrobial activity against Penicillium digitatum PHI-26 assessed as inhibition of orange postharvest decay progression progression at 4 uM pre-incubated with fungus for 16 hr measured 7 days post fungal inoculation by orange fruit decay assay. It counts as functional, organism-based. The method, boiled down: as §1

For another series, the system named is Saccharomyces cerevisiae. The series is described as follows: Antimicrobial activity against Saccharomyces cerevisiae FY1679 assessed as microbial growth inhibition after 4 days by microtiter plate assay. It counts as functional. The conditions noted are these: FY1679, 96 h. In short, it runs like this:
(§2)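 Microtiter dose–response assay, as previously described. Peptide stocks were 1 mM in 5 mM MOPS pH 7. P. digitatum conidia came from 7–10-day PDA cultures grown at 24 °C and were counted with a hematocytometer. Yeast (YPD, 30 °C) and E. coli (LB, 37 °C) were grown to stationary phase and diluted. Growth was read as OD492 in triplicate. MIC: lowest concentration with no growth after 4 days in all independent experiments, each repeated at least three times.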

For series [4], the system named is Penicillium digitatum. The series is described as follows: Fungicidal activity against Penicillium digitatum PHI-26 conidia assessed as inhibition of conidia viability incubated for 16 hr by colony count assay. It counts as functional, organism-based. In short, it runs like this:
(§3)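 P. digitatum conidia (10^4 mL-1) were incubated with peptide (for example 4, 16 or 64 µM) in sterile distilled water for 16 h at room temperature, in triplicate. Samples were then serially diluted and spread on peptide-free PDA to count CFU. Results are given as mean CFU mL-1 ± SD compared with a no-peptide control.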

A short description of series [5]: Toxicity in Homo sapiens (human) RBCs assessed as hemolytic activity at 100 uM. The conditions noted are these: erythrocyte. It counts as cell-based.
For series [6], the system named is Penicillium digitatum. The series is described as follows: Fungicidal activity against Penicillium digitatum PHI-26 conidia assessed as reduction in conidia viability at 4 uM incubated for 16 hr by colony count assay relative to untreated control. It counts as functional. The method, boiled down: as §3
Series [7] concerns Penicillium digitatum. As to the kind of experiment: Antimicrobial activity against Penicillium digitatum PHI-26 assessed as inhibition of orange postharvest decay progression progression at 2 uM pre-incubated with fungus for 16 hr measured 7 days post fungal inoculation by orange fruit decay assay. It counts as functional. In short, it runs like this: as §1
Series [8] deals with Penicillium digitatum. As to the kind of experiment: Antimicrobial activity against Penicillium digitatum PHI-26 assessed as microbial growth inhibition after 4 days by microtiter plate assay. It counts as functional. The method, boiled down:
as §2

For another series, the system named is Escherichia coli. The series is described as follows: Antimicrobial activity against Escherichia coli DH5[alpha] assessed as microbial growth inhibition after 4 days by microtiter plate assay. It counts as functional. The conditions noted are these: 96 h. The method, boiled down: as §2
The subject of series [9] is Penicillium digitatum. As to the kind of experiment: Antimicrobial activity against Penicillium digitatum PHI-26 assessed as inhibition of orange postharvest decay progression at 32 uM by orange fruit decay assay. It counts as functional, organism-based. In short, it runs like this: (§4)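 Navelina sweet oranges were wounded about 3 mm deep at four equatorial sites. Each wound received 5 µL of 10^4 conidia mL-1 of PHI-26 mixed with peptide in water, inoculated either at once or after 16 h at room temperature. There were three replicas of five fruits, held at 20 °C and 90% RH. Infected wounds were scored at 3, 5 and 7 dpi as mean % ± SD, with Tukey separation.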

Series [10] concerns Penicillium digitatum. As to the kind of experiment: Antimicrobial activity against Penicillium digitatum PHI-26 assessed as inhibition of orange postharvest decay progression progression at 32 uM measured 7 days post fungal inoculation by orange fruit decay assay. It counts as functional, organism-based. The method, boiled down: as §4

Converted amounts (≈) assume the structure as drawn. The source made the active and inactive calls. The calls are words filed in the database; no cut-off is given here. A value given as a limit tells only on which side of the number the result lay.

One may read the inhibition as the change of the read-out against control, counted positive when it falls. Broadly, the MIC is the least concentration at which growth counts as inhibited. As for `CC(=O)N[C@@H](Cc1cnc[nH]1)C(=O)N[C@@H](CCCNC(=N)N)C(=O)N[C@@H](CCCCN)C(=O)N[C@@H](CCCCN)C(=O)N[C@@H](Cc1c[nH]c2ccccc12)C(=O)N[C@@H](Cc1ccccc1)C(=O)N[C@@H](Cc1c[nH]c2ccccc12)C(N)=O`, the inhibition result in the series with Penicillium digitatum [1], in the series with Penicillium digitatum [3] and with Penicillium digitatum [4] was “Active” throughout. Further, the Activity entry in series [2] and in series [5] was “Non-toxic” in each case. Besides, the MIC in the series on Saccharomyces cerevisiae turned out to be 16 µM (≈ 18.1 µg/mL); in the series on Penicillium digitatum [8] (PHI-26, 96 h), 4 µM (≈ 4.51 µg/mL); in the series on Escherichia coli it was 16 µM (≈ 18.1 µg/mL). The “fold change (FC)” value in the series with Penicillium digitatum [6] worked out at 2. Further, in the series with Penicillium digitatum [7], the inhibition at 2 µM was over 50%.
On to `CC(=O)N[C@@H](CCCNC(=N)N)C(=O)N[C@@H](CCCNC(=N)N)C(=O)N[C@@H](CCCCN)C(=O)N[C@@H](CCCCN)C(=O)N[C@@H](Cc1c[nH]c2ccccc12)C(=O)N[C@@H](Cc1ccccc1)C(=O)N[C@@H](Cc1c[nH]c2ccccc12)C(N)=O`, for which the inhibition result in the series with Penicillium digitatum [1], in the series with Penicillium digitatum [3] and with Penicillium digitatum [4] was “Active” each time. In addition, the Activity result in series [2] and in series [5] was “Non-toxic” in each case. Further, the minimum inhibitory concentration (MIC) in the series on Saccharomyces cerevisiae was determined as 16 µM (≈ 18.4 µg/mL); with Penicillium digitatum [8] (PHI-26, 96 h), 4 µM (≈ 4.59 µg/mL); in the series on Escherichia coli, 8 µM (≈ 9.18 µg/mL). Moreover, the “fold change (FC)” value in the series with Penicillium digitatum [6] turned out to be 2.
For the molecule `CC(=O)N[C@H](CCCNC(=N)N)C(=O)N[C@H](CCCNC(=N)N)C(=O)N[C@H](CCCCN)C(=O)N[C@H](CCCCN)C(=O)N[C@H](Cc1c[nH]c2ccccc12)C(=O)N[C@H](Cc1ccccc1)C(=O)N[C@H](Cc1c[nH]c2ccccc12)C(N)=O`, the MIC result in the series with Penicillium digitatum [8] is “Active”.
Still for that read-out and setting: the value for `CC(=O)N[C@H](Cc1cnc[nH]1)C(=O)N[C@H](CCCNC(=N)N)C(=O)N[C@H](CCCCN)C(=O)N[C@H](CCCCN)C(=O)N[C@H](Cc1c[nH]c2ccccc12)C(=O)N[C@H](Cc1ccccc1)C(=O)N[C@H](Cc1c[nH]c2ccccc12)C(N)=O` was “Active”.
As to `CC[C@H](C)[C@H](NC(C)=O)C(=O)N[C@@H](CC(C)C)C(=O)N1CCC[C@H]1C(=O)N[C@@H](Cc1c[nH]c2ccccc12)C(=O)N[C@@H](CCCCN)C(=O)N[C@@H](Cc1c[nH]c2ccccc12)C(=O)N1CCC[C@H]1C(=O)N[C@@H](Cc1c[nH]c2ccccc12)C(=O)N[C@@H](Cc1c[nH]c2ccccc12)C(=O)N1CCC[C@H]1C(=O)N[C@@H](Cc1c[nH]c2ccccc12)C(=O)N[C@@H](CCCNC(=N)N)C(=O)N[C@@H](CCCNC(=N)N)C(N)=O` [Indolicidin], the inhibition result in the series with Penicillium digitatum [3], in the series with Penicillium digitatum [4] and in the series on Penicillium digitatum [6] was “Active” in each case.
For `CC[C@H](C)[C@H](NC(=O)[C@H](CCCCN)NC(=O)[C@H](CCCCN)NC(=O)[C@H](Cc1ccccc1)NC(=O)[C@H](CC(C)C)NC(=O)[C@H](CCCCN)NC(=O)[C@@H](N)CCCCN)C(=O)N[C@@H](CC(C)C)C(=O)N[C@@H](CCCCN)C(=O)N[C@@H](Cc1ccccc1)C(=O)N[C@@H](CC(C)C)C(N)=O` [KKLFKKILKFL-NH2], in series [2], the Activity result is recorded as “Toxic”. Moreover, the MIC was 16 µM (≈ 22.5 µg/mL) in the series with Saccharomyces cerevisiae; 4 µM (≈ 5.62 µg/mL) in the series with Penicillium digitatum [8] (PHI-26, 96 h); 4 µM (≈ 5.62 µg/mL) with Escherichia coli. Further, the inhibition entry in the series on Penicillium digitatum [4] and with Penicillium digitatum [6] was “Active” throughout.
Take `CC[C@H](C)[C@H](NC(=O)[C@H](CCCCN)NC(=O)[C@H](CCCCN)NC(=O)[C@H](Cc1ccccc1)NC(=O)[C@H](CC(C)C)NC(=O)[C@H](CCCCN)NC(=O)[C@@H](N)CCCCN)C(=O)N[C@@H](CC(C)C)C(=O)N[C@@H](CCCCN)C(=O)N[C@H](C(=O)N[C@@H](CC(C)C)C(N)=O)C(C)C` [KKLFKKILKVL-NH2]: in [2], the Activity result is “Toxic”. Besides, the MIC in the series with Saccharomyces cerevisiae worked out at 16 µM (≈ 21.7 µg/mL); in the series on Penicillium digitatum [8] (PHI-26, 96 h), 4 µM (≈ 5.43 µg/mL); in the series with Escherichia coli, 4 µM (≈ 5.43 µg/mL). Further, the inhibition result with Penicillium digitatum [4] and in the series on Penicillium digitatum [6] was “Active” each time.
Consider `CC[C@H](C)[C@H](NC(=O)CN)C(=O)NCC(=O)N[C@@H](C)C(=O)N[C@H](C(=O)N[C@@H](CC(C)C)C(=O)N[C@@H](CCCCN)C(=O)N[C@H](C(=O)N[C@@H](CC(C)C)C(=O)N[C@H](C(=O)N[C@H](C(=O)NCC(=O)N[C@@H](CC(C)C)C(=O)N1CCC[C@H]1C(=O)N[C@@H](C)C(=O)N[C@@H](CC(C)C)C(=O)N[C@H](C(=O)N[C@@H](CO)C(=O)N[C@@H](Cc1c[nH]c2ccccc12)C(=O)N[C@H](C(=O)N[C@@H](CCCCN)C(=O)N[C@@H](CCCNC(=N)N)C(=O)N[C@@H](CCCCN)C(=O)N[C@@H](CCCNC(=N)N)C(=O)N[C@@H](CCC(N)=O)C(=O)N[C@@H](CCC(N)=O)C(N)=O)[C@@H](C)CC)[C@@H](C)CC)[C@@H](C)O)[C@@H](C)O)C(C)C)C(C)C` [MELITTIN], for which the inhibition entry in the series with Penicillium digitatum [1], in the series on Penicillium digitatum [9], in the series on Penicillium digitatum [3], in the series with Penicillium digitatum [4] and with Penicillium digitatum [6] was “inactive” throughout. Besides, in series [2], the Activity result is given as “Toxic”. Moreover, the MIC with Saccharomyces cerevisiae is 16 µM (≈ 45.5 µg/mL); in the series with Penicillium digitatum [8] (PHI-26, 96 h), 2 µM (≈ 5.69 µg/mL). In addition, in the series with Penicillium digitatum [10], the inhibition entry is “Active”.
Take Ac-RFWWFRRR-NH2: the inhibition result with Penicillium digitatum [1], in the series with Penicillium digitatum [9], in the series with Penicillium digitatum [3] and with Penicillium digitatum [4] was “Active” each time. For the same molecule, the MIC in the series with Saccharomyces cerevisiae is 32 µM; with Penicillium digitatum [8] (PHI-26, 96 h), 4 µM; in the series on Escherichia coli, 8 µM. Further, the Activity entry in [5] is recorded as “Non-toxic”. Further, the “fold change (FC)” value in the series on Penicillium digitatum [6] came out at 2.
For Ac-RKKWFW-NH2, the inhibition entry in the series on Penicillium digitatum [1] and in the series with Penicillium digitatum [4] was “Active” each time. Further, the Activity entry in series [2] and in series [5] was “Non-toxic” each time. Besides, the MIC in the series with Saccharomyces cerevisiae was determined as 32 µM; in the series on Penicillium digitatum [8] (PHI-26, 96 h) it was 4 µM; with Escherichia coli it was 32 µM. Moreover, the “fold change (FC)” value in the series with Penicillium digitatum [6] was found to be 2.

Values taken from ChEMBL document CHEMBL3046112, “Comparative study of antimicrobial peptides to control citrus postharvest decay caused by Penicillium digitatum” (J Agric Food Chem, 2007).
